Test results from ChEMBL document CHEMBL1833887, “Synthesis and evaluation of 7-substituted 4-aminoquinoline analogues for antimalarial activity” (J Med Chem, 2011).
Values after ≈ are worked out from the molar mass of the structure shown.

Experiments:
[1] = Ratio of EC50 for human HepG2 cells to EC50 for Plasmodium falciparum 3D7 infected in human erythrocytes
Plasmodium falciparum [2] = assay: Antimalarial activity against chloroquine-sensitive Plasmodium falciparum 3D7 infected in human erythrocytes assessed as reduction in parasitemia after 72 hrs by spectrophotometry; format: functional, organism-based; conditions: 3D7, 72 h
[3] = Solubility of the compound at pH 7.4 after 18 hrs by UV spectroscopic analysis; format: physicochemical; conditions: buffer
Outline: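 Kinetic solubility. A 10 mM stock is diluted 1:100 into PBS pH 7.4 and incubated 18 h at room temperature, then filtered; the filtrate is mixed 1:1 with 1-propanol. UV spectrum (250–500 nm) compared by AUC with a 1-propanol/PBS reference. Single experiment in triplicate.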

Plasmodium falciparum [4] = assay: Ratio of EC50 for chloroquine-resistant Plasmodium falciparum K1 infected in human erythrocytes to EC50 for chloroquine-sensitive Plasmodium falciparum 3D7 infected in human erythrocytes; format: functional
[5] = Ratio of EC50 for human HepG2 cells to EC50 for Plasmodium falciparum K1 infected in human erythrocytes
[6] = Dissociation constant, pKa of the compound; format: physicochemical
HepG2 = assay: Cytotoxicity against human HepG2 cells assessed as intracellular ATP level after 72 hrs by Celltiter-Glo luminescent assay; format: cell-based; conditions: HepG2, 72 h
[7] = Permeability of the compound at pH 7.4 after 30 mins by PAMPA; format: ADME; conditions: read-out: permeability
Outline: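 PAMPA at pH 7.4. A 10 mM DMSO stock is diluted into system solution buffer; its UV spectrum serves as reference. Membrane painted with GIT lipid, acceptor chamber holds acceptor solution buffer. Sandwich stirred for 30 min, aqueous boundary layer set to 40. Donor and acceptor UV spectra read at 250–500 nm. Permeability coefficient from the AUCs of reference, donor and acceptor. Single experiment in triplicate.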

Plasmodium falciparum [8] = assay: Antimalarial activity against chloroquine-resistant Plasmodium falciparum K1 infected in human erythrocytes assessed as reduction in parasitemia after 72 hrs by spectrophotometry; format: functional, organism-based; conditions: K1, 72 h

SMILES	Ratio EC50 [1]	EC50 (Plasmodium falciparum [2]) [nM]	solubility at 18 h [3] [µM]	Ratio EC50 (Plasmodium falciparum [4])	Ratio EC50 [5]	pKa [6]	EC50 (HepG2) [nM]	Papp at 0.5 h [7] [×10⁻⁶ cm/s]	EC50 (Plasmodium falciparum [8]) [nM]
COc1cccc(Oc2ccc3c(NCCCNCc4cc(F)ccc4OC)ccnc3c2)c1	3	2360	14.5 (≈ 6.69 µg/mL)	0.1	24	9.28	7100	317	296
COc1ccc(F)cc1CNCCCNc1ccnc2cc(Oc3ccccc3)ccc12	9	162	14.5 (≈ 6.26 µg/mL)	0.9	11	9.28	1500	317	138
COc1ccccc1Oc1ccc2c(NCCCNCc3ccc4c(c3)OCO4)ccnc2c1	427	14	14.5 (≈ 6.63 µg/mL)	37.7	11	9.28	5900	317	517
COc1cccc(CNCCCNc2ccnc3cc(Oc4ccccc4)ccc23)c1O	450	15	14.5 (≈ 6.23 µg/mL)	122	4	9.28	6800	317	1840
Fc1ccc(Cc2ccc3c(NCCCNCc4ccc5c(c4)OCO5)ccnc3c2)c(Cl)c1	603.8	27	4.2 (≈ 2.01 µg/mL)	35.9	16.8	9.47	16000	23	953
CC(C)(C)c1ccc(-c2ccc3c(NCCCNCc4ccc5c(c4)OCO5)ccnc3c2)cc1	6.2	223	32 (≈ 15 µg/mL)	2.2	2.8	9.47	1370	237	490
c1ccc2c(-c3ccc4c(NCCCNCc5ccc6c(c5)OCO6)ccnc4c3)cccc2c1	11	598	32 (≈ 14.8 µg/mL)	0.9	12.2	9.47	6570	237	538
Cc1cc(C)cc(Cc2ccc3c(NCCCNCc4ccco4)ccnc3c2)c1	712.1	9	4.2 (≈ 1.68 µg/mL)	77	9.2	9.47	6270	23	678
COc1ccc(-c2ccc3c(NCCCNCc4ccco4)ccnc3c2)cc1	565.7	11	32 (≈ 12.4 µg/mL)	2.2	261.9	9.47	6000	237	23
COc1ccc(F)cc1CNCCCNc1ccnc2cc(Cc3ccc(F)cc3)ccc12	47.1	75	4.2 (≈ 1.88 µg/mL)	7.8	6.1	9.47	3530	23	580
CCC(CC)c1ccc2c(NCCCNCc3ccco3)ccnc2c1	78.7	86	4.2 (≈ 1.48 µg/mL)	50.1	1.6	9.47	6760	23	4300
Fc1ccc(-c2ccc3c(NCCCNCc4ccco4)ccnc3c2)cc1	240.4	32	32 (≈ 12 µg/mL)	2.1	113.2	9.47	7760	237	69
COc1cccc(CNCCCNc2ccnc3cc(Cc4cc(C)cc(C)c4)ccc23)c1O	315.8	9	4.2 (≈ 1.91 µg/mL)	160	2	9.47	2680	23	1360
COc1ccc(F)cc1CNCCCNc1ccnc2cc(-c3cc(C(F)(F)F)cc(C(F)(F)F)c3)ccc12	9.4	92	32 (≈ 17.6 µg/mL)	8.8	1.1	9.47	870	237	812
Fc1ccc(Cc2ccc3c(NCCCNCc4ccc5c(c4)OCO5)ccnc3c2)cc1	43.7	127	4.2 (≈ 1.86 µg/mL)	2	21.7	9.47	5550	23	256
COc1cccc(CNCCCNc2ccnc3cc(Cc4cccc(C(F)(F)F)c4)ccc23)c1O	69	25	4.2 (≈ 2.08 µg/mL)	87.9	0.8	9.47	1720	23	2190
c1ccc(Cc2ccc3c(NCCCNCc4ccc5c(c4)OCO5)ccnc3c2)cc1	8.7	720	4.2 (≈ 1.79 µg/mL)	1.7	5.1	9.47	6280	23	1240
CC(C)(C)c1ccc(Oc2ccc3c(NCCCNCc4ccco4)ccnc3c2)cc1	3	1110	14.5 (≈ 6.23 µg/mL)	4.3	1	9.28	3100	317	4810
COc1cccc(CNCCCNc2ccnc3cc(Oc4ccc(Cl)cc4)ccc23)c1O	514	11	14.5 (≈ 6.73 µg/mL)	70.7	7	9.28	5700	317	785
Fc1ccc(-c2ccc3c(NCCCNCc4ccc5c(c4)OCO5)ccnc3c2)cc1	495.4	18	32 (≈ 13.7 µg/mL)	2	252	9.47	8770	237	35
COc1ccc(F)cc1CNCCCNc1ccnc2cc(-c3ccc(F)cc3)ccc12	44	18	32 (≈ 13.9 µg/mL)	5.5	7.9	9.47	770	237	97
